Measured values from PubChem BioAssay AID493090 (Southern Research Specialized Biocontainment Screening …, 2011).
Calls of active or inactive are those of the source.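 How the source made its calls: active means cell viability under 70% at any tested concentration, a measure not printed in our tables; inactive means the rest.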

Tested on: HEp-2 viability, luminescence cytotoxicity counter-screen
Assay: HEp-2 viability loss, luminescent readout – cell-based, synthesized compounds, set 5, cytotoxicity control for RSV inhibitor project, dose response (AID 493090)
How it was run: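 Test system: HEp-2 human cell line, uninfected, for cytotoxicity / Times: compound exposure of cells for 6 days at 37 °C / Measured by: CellTiter-Glo luminescence / Measure: % viability vs cell controls, CC50 from constrained four-parameter fit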

Structure (SMILES) | CC50
CCOC(=O)c1ccc2[nH]c3c(c2c1)CN(C)CC3 | > 50 µM (inactive)
COCCCNC(=O)c1ccc(Cn2c(=O)c3ccccc3n(Cc3ccc(C)cc3)c2=O)cc1 | > 50 µM (inactive)
Cc1ncccc1NC(=O)[C@@H]1CCCN1S(=O)(=O)c1cccc2cccnc12 | > 50 µM (inactive)
CC(=O)c1ccccc1NC(=O)[C@@H]1CCCN1S(=O)(=O)c1cccc2cccnc12 | > 50 µM (inactive)
